Source: ChEMBL document CHEMBL3112447, “Discovery of 1-methyl-1H-imidazole derivatives as potent Jak2 inhibitors” (J Med Chem, 2014)

Tests used:
[1] = Clearance in Wistar rat at 10 mg/kg, po and 3 mg/kg, iv; type: ADME, organism-based; settings: in vivo
How it was run: (§1)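 Rat pharmacokinetics. Oral dose 10 mg/kg in 0.1% HPMC. IV dose 3 mg/kg in 40% DMA/40% PEG/20% saline. Clearance, half-life, Vdss and oral bioavailability derived from the plasma profiles.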

[2] = Cytotoxicity against mouse BA/F3 cells expressing TEL-Jak2 after 72 hrs by MTS assay; type: functional; settings: BaF3, 72 h
How it was run: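 BaF3 TEL-Jak2 cells. Growth inhibition measured by MTS tetrazolium colorimetric read-out and reported as GI50.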

[3] = target: T1, Tyrosine-protein kinase JAK3 (Homo sapiens, UniProt P52333); assay: Inhibition of Jak3 (unknown origin)
T1 sequence (P52333 whole entry): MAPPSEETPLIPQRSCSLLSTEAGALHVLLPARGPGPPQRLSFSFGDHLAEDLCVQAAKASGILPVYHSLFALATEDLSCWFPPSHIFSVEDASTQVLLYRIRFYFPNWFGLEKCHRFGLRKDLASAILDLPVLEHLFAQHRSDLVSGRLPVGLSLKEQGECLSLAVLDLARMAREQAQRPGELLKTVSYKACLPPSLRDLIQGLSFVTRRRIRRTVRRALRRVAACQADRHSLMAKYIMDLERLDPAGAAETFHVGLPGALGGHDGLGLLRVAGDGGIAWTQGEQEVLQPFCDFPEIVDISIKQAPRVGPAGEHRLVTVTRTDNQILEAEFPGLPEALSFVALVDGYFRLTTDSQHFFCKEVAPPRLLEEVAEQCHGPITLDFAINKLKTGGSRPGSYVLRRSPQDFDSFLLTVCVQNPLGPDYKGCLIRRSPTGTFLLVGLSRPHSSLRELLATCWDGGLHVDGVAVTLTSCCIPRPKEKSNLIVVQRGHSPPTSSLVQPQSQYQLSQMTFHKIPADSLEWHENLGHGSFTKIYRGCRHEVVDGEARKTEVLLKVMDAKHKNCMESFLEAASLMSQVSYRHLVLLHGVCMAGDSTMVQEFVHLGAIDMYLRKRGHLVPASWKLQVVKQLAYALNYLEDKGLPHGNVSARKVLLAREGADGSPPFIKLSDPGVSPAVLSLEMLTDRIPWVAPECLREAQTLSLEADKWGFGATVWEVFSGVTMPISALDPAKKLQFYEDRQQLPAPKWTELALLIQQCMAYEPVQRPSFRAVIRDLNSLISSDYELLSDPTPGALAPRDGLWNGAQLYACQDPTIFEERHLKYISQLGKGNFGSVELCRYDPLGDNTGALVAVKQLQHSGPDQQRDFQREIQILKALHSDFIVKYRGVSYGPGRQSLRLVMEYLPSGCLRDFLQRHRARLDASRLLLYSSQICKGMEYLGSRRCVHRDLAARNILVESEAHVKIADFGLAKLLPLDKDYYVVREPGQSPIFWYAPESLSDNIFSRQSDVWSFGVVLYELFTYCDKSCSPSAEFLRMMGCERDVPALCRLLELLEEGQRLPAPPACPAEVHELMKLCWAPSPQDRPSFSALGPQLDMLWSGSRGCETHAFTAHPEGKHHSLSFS

[4] = Volume of distribution at steady state in Wistar rat at 10 mg/kg, po and 3 mg/kg, iv; type: ADME, organism-based; settings: in vivo, read-out: Vdss; how it was run: as §1
[5] = Half life in Wistar rat at 10 mg/kg, po and 3 mg/kg, iv; type: ADME, organism-based; settings: in vivo; how it was run: as §1
[6] = target: Tyrosine-protein kinase JAK1 (Homo sapiens, UniProt P23458); assay: Inhibition of Jak1 (unknown origin)
[7] = target: Tyrosine-protein kinase JAK2 (Homo sapiens, UniProt O60674); assay: Inhibition of Jak2 (unknown origin)
[8] = Volume of distribution at steady state in beagle dog at 2.5 mg/kg, iv; type: ADME, organism-based, Canis lupus familiaris; set-up: dose 2.5 mg/kg, route intravenous; settings: in vivo, read-out: Vdss
How it was run: (§2)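 Male beagle dogs. Oral dose 10 mg/kg in 0.1% HPMC, pH 2. IV dose 2.5 mg/kg in 20% TEG/D5W. […] Clearance, Vdss, half-life and oral bioavailability (F%) derived from the plasma profiles.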

Canis familiaris [9] = assay: AUC (0 to 12 hrs) in beagle dog at 10 mg/kg, po; type: ADME, organism-based, Canis lupus familiaris, Plasma; set-up: time < 12 hr, dose 10 mg/kg, route oral; settings: in vivo; how it was run: as §2
[10] = Half life in beagle dog at 2.5 mg/kg, iv; type: ADME, organism-based, Canis lupus familiaris; set-up: dose 2.5 mg/kg, route intravenous; settings: in vivo; how it was run: as §2
Canis familiaris [11] = assay: Oral bioavailability in beagle dog at 10 mg/kg; type: ADME, organism-based, Canis lupus familiaris; settings: in vivo; how it was run: as §2
[12] = Half life in beagle dog at 10 mg/kg, po; type: ADME, organism-based, Canis lupus familiaris; set-up: dose 10 mg/kg, route oral; settings: in vivo; how it was run: as §2
[13] = Oral bioavailability in Wistar rat at 10 mg/kg; type: ADME, organism-based; settings: in vivo; how it was run: as §1

Chain of Tyrosine-protein kinase JAK2 (O60674 whole entry): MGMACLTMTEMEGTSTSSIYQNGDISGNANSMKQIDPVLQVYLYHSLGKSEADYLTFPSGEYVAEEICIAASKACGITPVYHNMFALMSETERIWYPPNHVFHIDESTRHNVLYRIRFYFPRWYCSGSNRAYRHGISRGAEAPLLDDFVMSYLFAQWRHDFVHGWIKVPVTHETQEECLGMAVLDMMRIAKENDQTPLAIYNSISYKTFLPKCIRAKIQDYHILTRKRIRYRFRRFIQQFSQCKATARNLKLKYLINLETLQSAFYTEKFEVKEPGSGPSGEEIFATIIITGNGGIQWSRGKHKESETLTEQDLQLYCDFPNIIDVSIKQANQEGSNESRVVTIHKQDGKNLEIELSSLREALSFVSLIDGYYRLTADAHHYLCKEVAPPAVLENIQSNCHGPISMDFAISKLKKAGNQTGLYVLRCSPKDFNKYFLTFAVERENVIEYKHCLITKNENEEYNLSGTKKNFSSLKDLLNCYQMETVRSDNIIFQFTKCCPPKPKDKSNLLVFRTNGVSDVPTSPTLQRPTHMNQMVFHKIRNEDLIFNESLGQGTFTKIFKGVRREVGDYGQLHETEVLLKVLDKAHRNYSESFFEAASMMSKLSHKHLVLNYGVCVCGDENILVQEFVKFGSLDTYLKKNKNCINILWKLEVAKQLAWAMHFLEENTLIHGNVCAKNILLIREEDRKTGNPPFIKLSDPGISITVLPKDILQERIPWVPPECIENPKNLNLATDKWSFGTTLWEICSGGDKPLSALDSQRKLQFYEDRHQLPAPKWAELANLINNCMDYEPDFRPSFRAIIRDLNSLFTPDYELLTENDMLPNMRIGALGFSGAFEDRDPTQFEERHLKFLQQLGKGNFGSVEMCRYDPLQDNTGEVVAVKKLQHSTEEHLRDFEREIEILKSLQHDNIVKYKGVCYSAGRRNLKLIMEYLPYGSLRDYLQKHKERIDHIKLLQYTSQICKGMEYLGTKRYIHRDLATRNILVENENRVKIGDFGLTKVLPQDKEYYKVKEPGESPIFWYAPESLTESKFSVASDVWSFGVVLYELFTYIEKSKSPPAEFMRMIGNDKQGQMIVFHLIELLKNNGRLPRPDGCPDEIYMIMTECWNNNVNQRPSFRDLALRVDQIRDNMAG
Chain of Tyrosine-protein kinase JAK1 (P23458 whole entry): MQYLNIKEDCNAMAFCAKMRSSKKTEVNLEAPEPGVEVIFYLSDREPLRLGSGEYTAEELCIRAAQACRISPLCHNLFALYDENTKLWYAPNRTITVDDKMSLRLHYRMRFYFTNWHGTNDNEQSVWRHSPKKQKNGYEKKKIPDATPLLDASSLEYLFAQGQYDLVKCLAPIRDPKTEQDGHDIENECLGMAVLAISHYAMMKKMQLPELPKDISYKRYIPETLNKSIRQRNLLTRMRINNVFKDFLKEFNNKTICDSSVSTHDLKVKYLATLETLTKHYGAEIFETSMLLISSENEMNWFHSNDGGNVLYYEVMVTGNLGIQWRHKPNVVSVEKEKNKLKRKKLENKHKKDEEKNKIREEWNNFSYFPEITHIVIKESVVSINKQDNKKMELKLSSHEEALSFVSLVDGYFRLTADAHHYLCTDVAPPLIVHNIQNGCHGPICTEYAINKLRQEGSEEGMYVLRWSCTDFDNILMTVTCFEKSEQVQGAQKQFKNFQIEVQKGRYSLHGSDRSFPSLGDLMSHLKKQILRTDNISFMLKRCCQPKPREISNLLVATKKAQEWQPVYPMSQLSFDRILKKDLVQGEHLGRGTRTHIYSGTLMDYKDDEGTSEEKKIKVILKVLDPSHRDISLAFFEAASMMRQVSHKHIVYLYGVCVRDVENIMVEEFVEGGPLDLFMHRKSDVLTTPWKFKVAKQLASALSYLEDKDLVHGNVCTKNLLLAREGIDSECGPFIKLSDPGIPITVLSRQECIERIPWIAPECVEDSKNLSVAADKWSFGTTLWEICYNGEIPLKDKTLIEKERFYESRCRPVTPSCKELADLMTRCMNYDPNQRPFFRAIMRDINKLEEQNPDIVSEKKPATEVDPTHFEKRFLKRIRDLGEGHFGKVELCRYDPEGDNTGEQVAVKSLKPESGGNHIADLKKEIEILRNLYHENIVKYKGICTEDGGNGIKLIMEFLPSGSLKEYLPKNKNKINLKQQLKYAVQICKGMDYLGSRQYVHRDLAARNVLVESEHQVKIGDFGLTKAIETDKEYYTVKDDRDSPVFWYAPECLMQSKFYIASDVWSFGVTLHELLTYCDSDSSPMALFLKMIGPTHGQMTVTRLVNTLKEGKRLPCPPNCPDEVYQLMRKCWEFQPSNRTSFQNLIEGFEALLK

| SMILES | IC50 [3] [µM] | IC50 [6] [µM] | IC50 [7] [µM] | GI50 [2] [µM] | other results |
| --- | --- | --- | --- | --- | --- |
| Cc1csc2c(Nc3cn(C)cn3)nc(N[C@@H](C)c3ncc(F)cn3)nc12 | 3.93 | – | – | 0.037 | clearance [1]: 2.64 L/h/kg; Vd [4]: 1.2 L/kg; half-life [5]: 0.64 h |
| CC(Nc1nc(Nc2cn(C)cn2)c2[nH]ccc2n1)c1ncc(F)cn1 (racemic) | 5.88 | – | < 0.003 | 0.099 | – |
| C[C@H](Nc1nc(Nc2cn(C)cn2)c2ccn(C)c2n1)c1ncc(F)cn1 | 7.56 | 0.024 | 0.027 | 0.034 | – |
| CC(Nc1nc(Nc2cn(C)cn2)c2cn[nH]c2n1)c1ncc(F)cn1 (racemic) | 4.62 | 0.022 | 0.05 | 0.11 | – |
| CC(Nc1nc(Nc2cn(C)cn2)c2ccc(Cl)nc2n1)c1ncc(F)cn1 (racemic) | > 30 | – | < 0.003 | 0.028 | – |
| C[C@H](Nc1nc(Nc2cn(C)cn2)c2cnn(C)c2n1)c1ncc(F)cn1 | 1.44 | 0.016 | 0.015 | 0.026 | clearance [1]: 1.5 L/h/kg; Vd [8]: 2.1 L/kg; AUC (Canis familiaris [9]): 49 µM·h; half-life [10]: 6.2 h; F (Canis familiaris [11]): 139%; half-life [12]: 7.7 h; Vd [4]: 1.8 L/kg; half-life [5]: 1.3 h; bioavailability [13]: 90% |
| COc1ccc2c(Nc3cn(C)cn3)nc(NC(C)c3ncc(F)cn3)nc2c1 (racemic) | 13.2 | – | 0.024 | 0.034 | clearance [1]: 6.6 L/h/kg; Vd [4]: 6 L/kg; half-life [5]: 0.98 h |
| C[C@H](Nc1nc(Nc2cn(C)cn2)c2ccn(C3CC3)c2n1)c1ncc(F)cn1 | 2.46 | 0.029 | 0.027 | 0.056 | – |
| COc1ccc2nc(NC(C)c3ncc(F)cn3)nc(Nc3cn(C)cn3)c2c1 (racemic) | > 30 | – | 0.67 | 3 | – |

The next lines start with results.

| IC50 [3] [µM] | IC50 [6] [µM] | IC50 [7] [µM] | SMILES | GI50 [2] [µM] | other results |
| --- | --- | --- | --- | --- | --- |
| > 30 | 1.5 | 0.8 | C[C@H](Nc1nc(Nc2cn(C)cn2)c2nccnc2n1)c1ncc(F)cn1 | 0.53 | – |
| 3.78 | 0.131 | 0.033 | CC(Nc1nc(Nc2cn(C)cn2)c2cccnc2n1)c1ncc(F)cn1 (racemic) | 0.04 | clearance [1]: 6 L/h/kg; Vd [4]: 2.5 L/kg; half-life [5]: 0.92 h |
| – | – | 0.12 | C[C@H](Nc1ncc(Cl)c(Nc2cn(C)cn2)n1)c1ncc(F)cn1 | 0.27 | – |
| 30 | – | 0.49 | C[C@H](Nc1nc(Nc2cn(C)cn2)c2cc(F)cnc2n1)c1ncc(F)cn1 | 3.1 | – |
| 1.82 | 0.028 | 0.012 | C[C@H](Nc1nc(Nc2cn(C)cn2)c2ccncc2n1)c1ncc(F)cn1 | 0.025 | – |
| 14.8 | – | 0.003 | C[C@H](Nc1nc(Nc2cn(C)cn2)c2ccccc2n1)c1ncc(F)cn1 | 0.034 | – |
